Among the data in ChEMBL document CHEMBL5338787, “Discovery of Novel Bruton's Tyrosine Kinase PROTACs with Enhanced Selectivity and Cellular Efficacy” (J Med Chem, 2023) are Activity and IC50 values, retold here.

The target in test [1] is von Hippel-Lindau disease tumor suppressor/Tyrosine-protein kinase BTK (Homo sapiens) (UniProt Q06187+P40337). The test can be described thus: PROTAC activity at BTK/VHL protein protein interaction in human Ramos cell assessed as degradation of BTK incubated less than 3000 nM for 17 hrs measured by Western blot analysis. (A western blot detects proteins with antibodies after separation by electrophoresis.)
Sequence of von Hippel-Lindau disease tumor suppressor/Tyrosine-protein kinase BTK (Homo sapiens) (P40337 whole entry partner): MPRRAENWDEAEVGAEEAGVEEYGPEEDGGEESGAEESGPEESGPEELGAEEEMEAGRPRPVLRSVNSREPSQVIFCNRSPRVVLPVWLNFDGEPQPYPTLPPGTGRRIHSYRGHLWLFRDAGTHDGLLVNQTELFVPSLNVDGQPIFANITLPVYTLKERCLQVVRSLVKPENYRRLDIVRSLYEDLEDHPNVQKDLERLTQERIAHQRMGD
Sequence of von Hippel-Lindau disease tumor suppressor/Tyrosine-protein kinase BTK (Homo sapiens) (Q06187 2-659 limits assumed): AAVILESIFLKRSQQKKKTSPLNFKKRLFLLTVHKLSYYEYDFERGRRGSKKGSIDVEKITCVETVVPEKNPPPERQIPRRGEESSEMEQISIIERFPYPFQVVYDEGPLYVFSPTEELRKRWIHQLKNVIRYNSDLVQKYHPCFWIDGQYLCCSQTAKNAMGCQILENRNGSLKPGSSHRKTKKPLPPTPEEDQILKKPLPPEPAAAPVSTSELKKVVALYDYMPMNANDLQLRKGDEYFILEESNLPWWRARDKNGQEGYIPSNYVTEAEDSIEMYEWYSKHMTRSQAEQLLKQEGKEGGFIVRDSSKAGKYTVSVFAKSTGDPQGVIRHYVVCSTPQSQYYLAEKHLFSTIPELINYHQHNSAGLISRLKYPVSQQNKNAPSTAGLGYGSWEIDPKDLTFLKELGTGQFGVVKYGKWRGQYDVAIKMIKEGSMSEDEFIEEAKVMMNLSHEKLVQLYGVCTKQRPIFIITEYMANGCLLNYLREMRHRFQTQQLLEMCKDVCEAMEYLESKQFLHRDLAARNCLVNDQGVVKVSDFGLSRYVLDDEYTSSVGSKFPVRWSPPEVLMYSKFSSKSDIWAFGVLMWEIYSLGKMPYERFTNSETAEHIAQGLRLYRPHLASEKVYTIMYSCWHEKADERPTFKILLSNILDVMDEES

Another test has as its system MINO. In words: Induction of apoptosis in human MINO cells at 0.15 to 3000 nM for 48 hrs by Annexin-V/propidium iodide staining based flow cytometric analysis. It counts as functional, cell-based. The following applies: dose 0.15-3000 nM. Put shortly: (§1)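 Cells plated at 2 × 10^6 per well and treated 48 h at 3,000–0.15 nM (3-fold dilutions) or 1% DMSO. Harvested, washed in cold PBS, stained with Annexin V Alexa Fluor 488/propidium iodide, analysed by flow cytometry for % live, apoptotic and necrotic cells. Mean of two independent experiments.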
Background: In flow cytometry, cells or beads pass a laser one at a time.

Another test deals with TMD8. The test can be described thus: Induction of apoptosis in human TMD8 cells measured after 48 hrs by Annexin-V/propidium iodide staining based flow cytometric analysis. The test is classed as functional, cell-based. The following applies: dose 0.15-3000 nM. Summed up:
as §1

Test [2] is described as follows: Cytotoxicity against human MINO cells incubated for 48 hrs by celltitre glo 2.0 assay. It counts as functional, cell-based.

Calls of active or inactive are those of the source. The calls are words filed in the database; no cut-off is given here.

In the case of `Cc1ncsc1-c1ccc(CNC(=O)[C@@H]2C[C@@H](O)CN2C(=O)[C@@H](NC(=O)COCCOCCCCCCC(=O)N2CCN(c3ccc(Nc4cc(-c5ccnc(N6CCn7c(cc8c7CC(C)(C)C8)C6=O)c5CO)cn(C)c4=O)nc3)[C@@H](C)C2)C(C)(C)C)cc1`, the result in test [1] was inactive.
The term IC50 denotes the concentration at which inhibition is half-maximal. The low end stands for inhibition by little substance, the high end for a need for much substance. Turning to `C[C@H]1CN(C2COC2)CCN1c1ccc(Nc2cc(-c3ccnc(N4CCn5c(cc6c5CC(C)(C)C6)C4=O)c3CO)cn(C)c2=O)nc1` [FENEBRUTINIB], the result with MINO was inactive. The Activity entry with TMD8 is “Dose-Dependent Effect”. In addition, the IC50 in test [2] was 7.8 nM.
